ChEMBL document CHEMBL3352791, “Thioaryl naphthylmethanone oxime ether analogs as novel anticancer agents” (J Med Chem, 2014)
Activity calls are given as the source filed them. No cut-off for these calls is given here.

How the values were obtained:
[1] = Safety index, ratio of IC50 for human MCF10A cells to EC50 for human SW620 cells; type: toxicity, cell-based, SW-620; settings: MCF10A cells versus SW620 cells, read-out: Ratio IC50/EC50
Summary of the method: (§1)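 Safety index is the IC50 in the normal cells divided by the EC50 in the cancer cells. Both values come from MTT assays: cells in DMEM with 10% FBS, serum-starved 4 h, then exposed to compound across a 100nM-50µM dose range with 0.1% DMSO as vehicle control.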

[2] = Safety index, ratio of IC50 for human MCF10A cells to EC50 for human COLO205 cells; type: toxicity, cell-based, COLO 205; settings: MCF10A cells versus COLO205 cells, read-out: Ratio IC50/EC50; summary of the method: as §1
MDA-MB-231 [3] = assay: Cell cycle arrest in human […] cells assessed as accumulation at G2 phase at 2.5 uM by propidium iodide staining by FACS analysis (reference value: 22.74%); type: functional
[4] = target: Angiopoietin-1 receptor (Homo sapiens) (UniProt Q02763); assay: Inhibition of Tie2 (unknown origin) at 10 uM
Summary of the method: (§2)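 Cell-free kinase profiling was run as a standard 33P-ATP-based in vitro kinase assay.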

[5] = target: Ribosomal protein S6 kinase beta-1 (Homo sapiens) (UniProt P23443); assay: Inhibition of p70S6K (unknown origin) at 10 uM; summary of the method: as §2
MDA-MB-231 [6] = assay: Induction of cAMP level in human MDA-MB-231 cells at 0.1 to 25 uM; type: functional, cell-based
Summary of the method: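 MDA-MB-231 cells serum-starved for 4 h, treated with 500μM IBMX for 30 min, then exposed to compound for a further 30 min. Cellular cAMP read by HTRF kit.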

[7] = target: cGMP-dependent 3',5'-cyclic phosphodiesterase (Homo sapiens) (UniProt O00408); assay: Inhibition of PDE2A3 (unknown origin) activity at 1 to 10 uM
Summary of the method: (§3)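 Recombinant PDE isoform activity was read by fluorescence polarization. A binding reagent complexes with the nucleotide monophosphate that the phosphodiesterase generates from cAMP/cGMP, and this raises the polarization of the labelled substrate. Reference standards were PDE1A3 10µM IBMX, PDE2A3 1nM BAY 60-7550, PDE3CAT 1µM cilostazol, PDE4CAT rolipram, PDE5CAT 0.1µM sildenafil, PDE7A […], PDE8A1 10µM BRL-50481, PDE9A1 1µM SB 36216 and PDE11A1 dipyridamole.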

[8] = target: High affinity cAMP-specific and IBMX-insensitive 3',5'-cyclic phosphodiesterase 8A (Homo sapiens) (UniProt O60658); assay: Inhibition of PDE8A1 (unknown origin) activity at 1 to 10 uM; summary of the method: as §3
[9] = target: High affinity cGMP-specific 3',5'-cyclic phosphodiesterase 9A (Homo sapiens) (UniProt O76083); assay: Inhibition of PDE9A1 (unknown origin) activity at 1 to 10 uM; summary of the method: as §3
[10] = target: Epidermal growth factor receptor (Homo sapiens) (UniProt P00533); assay: Inhibition of EGF-induced EGFR phosphorylation at Tyr1173 in human MDA-MB-231 cells at 0.1 uM by ELISA; type: cell-based
Summary of the method: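 MDA-MB-231 cells pretreated 1 h in serum-free medium, then EGF-stimulated for 15 min and lysed. Equal lysate protein (Bradford) assayed by ELISA kits for p-EGFR (Tyr1068, Tyr845, Tyr1173) and p-HER2. Absorbance read at 450 nm, normalized to total EGFR or HER2.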

[11] = target: Focal adhesion kinase 1 (Homo sapiens) (UniProt Q05397); assay: Inhibition of basal level FAK phosphorylation at Tyr397 in human MDA-MB-231 cells at 1 uM by ELISA; type: cell-based
MCF7 [12] = assay: Induction of apoptosis in human […] cells; type: functional, cell-based
MDA-MB-231 [13] = assay: Cytotoxicity against human […] cells assessed as cell viability at 5 uM by MTT assay in presence of z-LEHD-FMK caspase-9 inhibitor; type: functional, cell-based
Summary of the method: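 Cells seeded 1×10^4/well in DMEM with 10% FBS, adhered overnight, serum-starved 4 h; pre-incubated 2 h with Z-IETD-FMK or Z-LEHD-FMK (10µM each), then 5μM compound for a further 24 h; viability by MTT.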

MCF7 [14] = assay: Antitumor activity against human MCF7 cells xenografted in NIH-3 mouse assessed as effect on tumor volume at 8 mg/kg, po for 29 days relative to control; type: functional, organism-based; parameters: dose 8 mg/kg
Summary of the method: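 MCF-7 cells (5x10^6 in 100μl PBS) injected intraperitoneally into NIH-III nude mice; after tumor induction, groups of n=10 dosed orally daily for 29 days at 8 or 16 mg/kg/day in 1% carboxymethyl cellulose (vehicle controls). Tumor diameter by vernier calipers every third day; volume = π/6×d³ (d mean diameter).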

MDA-MB-231 [15] = assay: Inhibition of ALDH1 in human MDA-MB-231 cells at 5 to 20 uM after 8 days by FACS analysis; type: functional, cell-based
Summary of the method: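 ALDH1-positive MDA-MB-231 cells identified with Aldefluor reagent and quantified by flow cytometry.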

MDA-MB-231 [16] = assay: Inhibition of INS expression in human MDA-MB-231 cells at 5 uM by ELISA; type: functional, cell-based
[17] = target: Epidermal growth factor receptor (Homo sapiens) (UniProt P00533); assay: Inhibition of EGF-induced EGFR phosphorylation at Tyr1045 in human MCF7 cells at 1 uM by ELISA; type: cell-based
[18] = target: Epidermal growth factor receptor (Homo sapiens) (UniProt P00533); assay: Inhibition of EGF-induced EGFR phosphorylation at Tyr992 in human MCF7 cells at 1 uM by ELISA; type: cell-based
[19] = target: T1, Signal transducer and activator of transcription 1-alpha/beta (Homo sapiens) (UniProt P42224); assay: Inhibition of basal level STAT1 phosphorylation in human MCF7 cells at 1 uM by ELISA; type: cell-based
T1 sequence (whole entry): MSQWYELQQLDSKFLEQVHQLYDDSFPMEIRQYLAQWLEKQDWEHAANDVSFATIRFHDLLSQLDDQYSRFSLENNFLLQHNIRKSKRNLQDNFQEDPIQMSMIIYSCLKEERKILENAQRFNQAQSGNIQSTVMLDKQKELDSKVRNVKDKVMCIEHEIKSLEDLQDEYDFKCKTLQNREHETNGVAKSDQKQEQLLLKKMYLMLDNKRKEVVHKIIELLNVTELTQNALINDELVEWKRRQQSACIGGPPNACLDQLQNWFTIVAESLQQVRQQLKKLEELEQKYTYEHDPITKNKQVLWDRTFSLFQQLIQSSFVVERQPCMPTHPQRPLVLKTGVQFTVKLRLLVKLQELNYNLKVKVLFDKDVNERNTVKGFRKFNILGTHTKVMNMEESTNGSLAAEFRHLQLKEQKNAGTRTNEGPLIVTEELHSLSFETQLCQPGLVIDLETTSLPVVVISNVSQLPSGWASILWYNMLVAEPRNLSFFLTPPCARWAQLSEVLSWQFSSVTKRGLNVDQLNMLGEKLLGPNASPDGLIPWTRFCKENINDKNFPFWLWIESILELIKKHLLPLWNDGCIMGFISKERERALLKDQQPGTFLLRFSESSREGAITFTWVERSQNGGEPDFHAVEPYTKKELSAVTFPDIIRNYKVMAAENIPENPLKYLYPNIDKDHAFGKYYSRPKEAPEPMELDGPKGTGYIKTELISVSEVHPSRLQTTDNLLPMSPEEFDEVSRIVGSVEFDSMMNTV

Chain of Epidermal growth factor receptor (Homo sapiens) (P00533 whole entry): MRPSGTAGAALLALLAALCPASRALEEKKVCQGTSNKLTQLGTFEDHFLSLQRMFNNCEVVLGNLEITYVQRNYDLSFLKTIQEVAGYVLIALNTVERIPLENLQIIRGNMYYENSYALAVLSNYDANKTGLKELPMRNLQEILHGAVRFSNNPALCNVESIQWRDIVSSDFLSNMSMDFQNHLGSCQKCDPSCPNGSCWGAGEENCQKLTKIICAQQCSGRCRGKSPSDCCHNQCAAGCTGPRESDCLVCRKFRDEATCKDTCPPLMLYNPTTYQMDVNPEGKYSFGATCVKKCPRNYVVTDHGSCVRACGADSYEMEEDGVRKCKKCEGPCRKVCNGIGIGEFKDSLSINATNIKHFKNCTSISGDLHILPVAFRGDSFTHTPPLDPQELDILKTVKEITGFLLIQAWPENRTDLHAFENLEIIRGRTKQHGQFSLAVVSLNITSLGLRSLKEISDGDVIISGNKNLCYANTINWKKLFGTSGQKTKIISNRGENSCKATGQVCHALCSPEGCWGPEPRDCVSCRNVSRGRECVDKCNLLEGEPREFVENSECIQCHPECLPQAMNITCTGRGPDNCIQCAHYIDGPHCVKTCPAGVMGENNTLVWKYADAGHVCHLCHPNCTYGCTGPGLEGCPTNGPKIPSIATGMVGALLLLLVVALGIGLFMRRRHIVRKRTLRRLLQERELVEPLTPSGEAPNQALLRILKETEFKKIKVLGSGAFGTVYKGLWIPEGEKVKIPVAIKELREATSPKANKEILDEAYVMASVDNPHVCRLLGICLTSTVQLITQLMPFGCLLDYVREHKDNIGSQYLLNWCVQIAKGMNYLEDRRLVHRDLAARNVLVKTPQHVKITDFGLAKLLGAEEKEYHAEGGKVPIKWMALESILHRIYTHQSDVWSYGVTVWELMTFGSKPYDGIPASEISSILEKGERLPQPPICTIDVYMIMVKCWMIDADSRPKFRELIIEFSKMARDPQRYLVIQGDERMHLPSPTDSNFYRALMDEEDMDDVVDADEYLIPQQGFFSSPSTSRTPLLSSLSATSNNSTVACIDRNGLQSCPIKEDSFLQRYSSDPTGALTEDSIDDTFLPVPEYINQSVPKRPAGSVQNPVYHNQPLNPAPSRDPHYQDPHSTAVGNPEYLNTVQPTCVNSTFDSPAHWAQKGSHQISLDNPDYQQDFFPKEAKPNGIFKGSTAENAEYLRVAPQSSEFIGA
Chain of High affinity cAMP-specific and IBMX-insensitive 3',5'-cyclic phosphodiesterase 8A (Homo sapiens) (O60658 whole entry): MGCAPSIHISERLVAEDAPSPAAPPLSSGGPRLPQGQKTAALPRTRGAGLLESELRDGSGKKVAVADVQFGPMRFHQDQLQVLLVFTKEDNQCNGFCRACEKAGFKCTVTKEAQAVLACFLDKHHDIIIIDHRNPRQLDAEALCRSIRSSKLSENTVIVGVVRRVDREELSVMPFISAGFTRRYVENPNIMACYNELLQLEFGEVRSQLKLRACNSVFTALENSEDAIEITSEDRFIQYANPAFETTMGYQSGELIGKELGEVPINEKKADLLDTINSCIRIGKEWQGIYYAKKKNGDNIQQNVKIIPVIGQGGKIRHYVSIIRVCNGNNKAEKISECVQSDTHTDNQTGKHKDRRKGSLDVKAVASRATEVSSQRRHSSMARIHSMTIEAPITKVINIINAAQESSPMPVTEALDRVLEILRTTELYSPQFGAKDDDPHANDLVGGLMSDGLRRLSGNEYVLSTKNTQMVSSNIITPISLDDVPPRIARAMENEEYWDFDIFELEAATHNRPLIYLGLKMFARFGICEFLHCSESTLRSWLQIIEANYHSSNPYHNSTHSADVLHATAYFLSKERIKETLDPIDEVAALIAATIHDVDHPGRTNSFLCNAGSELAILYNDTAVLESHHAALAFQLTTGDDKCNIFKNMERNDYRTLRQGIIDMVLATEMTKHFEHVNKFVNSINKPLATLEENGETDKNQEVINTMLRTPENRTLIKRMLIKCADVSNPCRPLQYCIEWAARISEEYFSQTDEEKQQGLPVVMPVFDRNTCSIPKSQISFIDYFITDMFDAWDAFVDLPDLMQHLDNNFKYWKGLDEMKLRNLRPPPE
Chain of Ribosomal protein S6 kinase beta-1 (Homo sapiens) (P23443 whole entry, looked up): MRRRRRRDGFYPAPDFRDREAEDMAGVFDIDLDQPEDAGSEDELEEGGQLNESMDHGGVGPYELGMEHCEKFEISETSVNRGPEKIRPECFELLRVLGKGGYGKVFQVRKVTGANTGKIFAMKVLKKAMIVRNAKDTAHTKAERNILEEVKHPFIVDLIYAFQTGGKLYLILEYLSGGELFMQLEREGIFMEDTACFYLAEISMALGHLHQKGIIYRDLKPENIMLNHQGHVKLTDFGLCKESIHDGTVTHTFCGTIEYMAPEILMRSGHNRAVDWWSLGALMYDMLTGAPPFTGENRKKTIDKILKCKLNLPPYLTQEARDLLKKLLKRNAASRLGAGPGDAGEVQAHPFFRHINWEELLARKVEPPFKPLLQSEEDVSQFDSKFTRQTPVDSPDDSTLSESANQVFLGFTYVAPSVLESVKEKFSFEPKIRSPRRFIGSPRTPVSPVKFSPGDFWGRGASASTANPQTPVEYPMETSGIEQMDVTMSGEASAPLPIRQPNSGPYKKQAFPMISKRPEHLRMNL
Chain of Focal adhesion kinase 1 (Homo sapiens) (Q05397 2-1052 limits assumed): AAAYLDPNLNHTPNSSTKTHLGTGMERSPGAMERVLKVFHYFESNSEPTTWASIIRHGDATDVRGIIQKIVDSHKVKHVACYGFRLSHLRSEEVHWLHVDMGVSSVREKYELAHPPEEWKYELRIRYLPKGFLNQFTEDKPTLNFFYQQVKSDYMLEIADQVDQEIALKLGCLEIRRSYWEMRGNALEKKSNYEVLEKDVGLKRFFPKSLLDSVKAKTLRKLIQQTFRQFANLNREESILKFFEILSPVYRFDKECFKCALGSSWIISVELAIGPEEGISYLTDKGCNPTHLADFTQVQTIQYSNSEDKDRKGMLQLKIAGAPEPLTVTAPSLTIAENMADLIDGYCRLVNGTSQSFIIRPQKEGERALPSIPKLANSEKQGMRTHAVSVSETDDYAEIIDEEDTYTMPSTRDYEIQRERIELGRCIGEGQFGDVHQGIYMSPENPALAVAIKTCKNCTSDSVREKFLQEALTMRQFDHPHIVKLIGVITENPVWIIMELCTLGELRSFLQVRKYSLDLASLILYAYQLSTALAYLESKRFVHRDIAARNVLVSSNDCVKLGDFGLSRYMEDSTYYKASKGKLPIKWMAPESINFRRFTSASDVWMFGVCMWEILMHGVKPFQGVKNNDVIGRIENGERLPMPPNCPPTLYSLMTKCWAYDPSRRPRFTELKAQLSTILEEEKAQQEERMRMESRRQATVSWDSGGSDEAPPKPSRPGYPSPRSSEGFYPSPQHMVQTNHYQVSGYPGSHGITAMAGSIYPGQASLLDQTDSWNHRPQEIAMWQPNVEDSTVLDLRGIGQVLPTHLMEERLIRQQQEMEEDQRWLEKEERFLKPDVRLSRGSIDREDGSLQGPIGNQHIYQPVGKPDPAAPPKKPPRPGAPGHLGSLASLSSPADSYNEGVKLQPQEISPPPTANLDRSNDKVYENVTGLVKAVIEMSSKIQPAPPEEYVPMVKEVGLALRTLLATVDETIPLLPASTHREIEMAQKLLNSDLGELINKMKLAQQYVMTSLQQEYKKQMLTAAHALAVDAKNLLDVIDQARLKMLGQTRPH
Chain of cGMP-dependent 3',5'-cyclic phosphodiesterase (Homo sapiens) (O00408 whole entry, canonical isoform): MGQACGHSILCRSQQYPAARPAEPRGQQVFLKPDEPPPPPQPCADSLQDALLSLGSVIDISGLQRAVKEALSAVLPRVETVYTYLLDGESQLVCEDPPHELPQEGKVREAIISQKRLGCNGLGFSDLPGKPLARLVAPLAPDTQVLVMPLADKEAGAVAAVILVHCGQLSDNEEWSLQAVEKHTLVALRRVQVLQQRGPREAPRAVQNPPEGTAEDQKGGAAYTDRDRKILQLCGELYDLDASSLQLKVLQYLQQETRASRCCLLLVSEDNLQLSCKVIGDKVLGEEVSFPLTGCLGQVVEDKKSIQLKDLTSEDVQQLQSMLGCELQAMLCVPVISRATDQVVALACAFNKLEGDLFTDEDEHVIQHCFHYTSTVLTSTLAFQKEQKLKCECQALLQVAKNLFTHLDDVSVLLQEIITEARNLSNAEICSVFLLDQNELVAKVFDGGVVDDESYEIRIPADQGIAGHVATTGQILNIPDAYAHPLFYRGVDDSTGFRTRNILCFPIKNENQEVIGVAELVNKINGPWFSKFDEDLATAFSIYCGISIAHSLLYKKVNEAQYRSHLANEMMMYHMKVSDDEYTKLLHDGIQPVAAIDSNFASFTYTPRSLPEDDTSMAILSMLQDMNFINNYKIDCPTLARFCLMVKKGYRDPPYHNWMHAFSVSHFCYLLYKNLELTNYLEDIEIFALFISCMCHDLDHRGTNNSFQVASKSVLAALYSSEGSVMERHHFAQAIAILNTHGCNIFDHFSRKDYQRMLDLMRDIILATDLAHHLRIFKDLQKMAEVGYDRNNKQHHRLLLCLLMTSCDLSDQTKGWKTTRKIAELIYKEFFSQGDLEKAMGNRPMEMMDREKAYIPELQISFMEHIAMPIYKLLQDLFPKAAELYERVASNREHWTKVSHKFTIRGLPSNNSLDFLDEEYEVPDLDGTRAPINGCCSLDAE

CCN(CC)CCO/N=C(\c1ccc(SC)cc1)c1cccc2ccccc12.O=C(O)C(=O)O
selectivity ratio [1]: 2.2 | selectivity ratio [2]: 4.7 | Activity (MDA-MB-231 [3]): 6.22%

CCN(CC)CCO/N=C(\c1ccc(SC)cc1)c1cccc2ccccc12
inhibition [4]: inactive | inhibition [5]: inactive | Activity (MDA-MB-231 [6]): Active | inhibition [7]: inactive | inhibition [8]: inactive | inhibition [9]: inactive | inhibition [10]: Active | inhibition [11]: Active | Activity (MCF7 [12]): Active | Activity (MDA-MB-231 [13]): inactive | inhibition (MCF7 [14]): inactive | inhibition (MDA-MB-231 [15]): Active | inhibition (MDA-MB-231 [16]): inactive | inhibition [17]: Active | inhibition [18]: Active | inhibition [19]: inactive
